Activity calls are given as the source filed them. The calls are words filed in the database; no cut-off is given here.
How the values were obtained:
COLO 205 = test: Cytotoxicity against human COLO205 cells assessed as cell growth level at 10 uM; assay type: functional
MOLT-4 = test: Cytotoxicity against human MOLT4 cells assessed as cell growth level at 10 uM; assay type: functional
PC-3 [1] = test: Growth inhibition of human PC3 cells after 48 hrs by SRB assay; assay type: functional, cell-based; conditions: PC-3, 48 h
Procedure, shortened: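 PC-3 cells were seeded in medium with 5% FBS; after 24 h a plate was fixed with 10% TCA as T₀. Vehicle (0.1% DMSO) or compound was given for 48 h, then cells were TCA-fixed, stained with 0.4% SRB in 1% acetic acid, solubilized in 10 mM Trizma base and read at 515 nm. IC₅₀ is the concentration halving the protein increase seen in controls.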

[2] = molecular target: T1, Telomerase reverse transcriptase (Homo sapiens, UniProt O14746); test: Inhibition of TERT transcriptional activity in human H1299 cells assessed SEAP activity at 100 uM incubated for 24 hrs by SEAP assay; assay type: cell-based; design: scale not given: the % may be the effect or the level left
Procedure, shortened: (§1)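 H1299 stable clones carry the hTERT promoter (−3338 to +1 bp) upstream of SEAP, introduced by electroporation and selected with G418. About 2 × 10³ cells per well were grown 24 h at 37 °C, given fresh medium, then drug for 24 h. Collected media were heated at 65 °C for 10 min, mixed with equal SEAP buffer (2 M diethanolamine, 1 mM MgCl₂, 20 mM L-homoarginine) and p-nitrophenyl phosphate at 12 mM final.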

[3] = molecular target: T1, Telomerase reverse transcriptase; test: Inhibition of TERT transcriptional activity in human H1299 cells assessed SEAP activity at 10 uM incubated for 24 hrs by SEAP assay; assay type: cell-based; design: scale not given: the % may be the effect or the level left; procedure, shortened: as §1
[4] = molecular target: T1, Telomerase reverse transcriptase; test: Inhibition of TERT transcriptional activity in human H1299 cells assessed SEAP activity at 1 uM incubated for 24 hrs by SEAP assay; assay type: cell-based; design: scale not given: the % may be the effect or the level left; procedure, shortened: as §1
[5] = Cytotoxicity against human H1299 cells assessed as cell viability at 100 uM after 48 hrs by MTT assay; assay type: functional; conditions: NCI-H1299, 48 h, read-out: Activity
Procedure, shortened: (§2)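 H1299 cells at about 2 × 10³ per well were grown 24 h at 37 °C in 5% CO₂. Compounds were dissolved in DMSO just before use and diluted into complete medium. After 48 h exposure, MTT was added for 4 h at 37 °C, then lysis buffer (20% SDS, 50% DMF) for 16 h at 37 °C. Absorbance was read at 550 nm.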

[6] = Cytotoxicity against human H1299 cells assessed as cell viability at 10 uM after 48 hrs by MTT assay; assay type: functional; conditions: NCI-H1299, 48 h, read-out: Activity; procedure, shortened: as §2
[7] = Cytotoxicity against human H1299 cells assessed as cell viability at 1 uM after 48 hrs by MTT assay; assay type: functional; conditions: NCI-H1299, 48 h, read-out: Activity; procedure, shortened: as §2
[8] = molecular target: T1, Telomerase reverse transcriptase; test: Inhibition of TERT activity in human H1299 cells homogenates incubated for 5 mins at 100 uM by TRAP assay; assay type: cell-free
Procedure, shortened: (§3)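 Telomerase-active extracts were prepared from H1299 cells, and lysate protein was measured against BSA standards. Compounds were tested in the TRAP assay, with RNase A-treated extracts as negative controls.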

PC-3 [9] = test: Cytotoxicity against human PC3 cells assessed as cell growth level at 10 uM; assay type: functional
A498 = test: Cytotoxicity against human A498 cells assessed as cell growth level at 10 uM; assay type: functional
IMR-90 = test: Cytotoxicity against human IMR90 cells after 48 hrs by MTT assay; assay type: cell-based; conditions: IMR-90, 48 h
[10] = Cytotoxicity against human H1299 cells expressing hTERT and SEAP after 48 hrs by MTT assay; assay type: cell-based; conditions: nci-h1299, 48 h
Procedure, shortened: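 H1299 stably carrying P_hTERT-SEAP, about 2 × 10³ cells per well, were grown 24 h at 37 °C, washed with PBS and given fresh medium. Compounds were added at varying amounts for 48 h, and growth was measured by MTT read at 550 nm. Values come from three experiments, with untreated cells set as 100%.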

SNB-19 = test: Cytotoxicity against human SNB19 cells assessed as cell growth level at 10 uM; assay type: functional
[11] = Cytotoxicity against human EKVX cells assessed as cell growth level at 10 uM; assay type: functional
DU-145 = test: Cytotoxicity against human DU145 cells assessed as cell growth level at 10 uM; assay type: functional
[12] = molecular target: DNA polymerase I, thermostable (Thermus aquaticus) (UniProt P19821); test: Inhibition of Thermus aquaticus DNA polymerase compound after telomerase extension step and before PCR-amplification step during TRAP assay
Procedure, shortened: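 TRAP-m variant: compounds were added after the telomerase extension step and before PCR amplification, using H1299 telomerase extracts, with RNase A-treated extracts as negative control.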

[13] = molecular target: T1, Telomerase reverse transcriptase; test: Inhibition of TERT activity in human H1299 cells homogenates incubated for 5 mins by TRAP assay; assay type: cell-free; procedure, shortened: as §3
[14] = Cytotoxicity against human NCI-ADR-RES cells assessed as cell growth level at 10 uM; assay type: functional

Chain of DNA polymerase I, thermostable (Thermus aquaticus) (P19821 whole entry): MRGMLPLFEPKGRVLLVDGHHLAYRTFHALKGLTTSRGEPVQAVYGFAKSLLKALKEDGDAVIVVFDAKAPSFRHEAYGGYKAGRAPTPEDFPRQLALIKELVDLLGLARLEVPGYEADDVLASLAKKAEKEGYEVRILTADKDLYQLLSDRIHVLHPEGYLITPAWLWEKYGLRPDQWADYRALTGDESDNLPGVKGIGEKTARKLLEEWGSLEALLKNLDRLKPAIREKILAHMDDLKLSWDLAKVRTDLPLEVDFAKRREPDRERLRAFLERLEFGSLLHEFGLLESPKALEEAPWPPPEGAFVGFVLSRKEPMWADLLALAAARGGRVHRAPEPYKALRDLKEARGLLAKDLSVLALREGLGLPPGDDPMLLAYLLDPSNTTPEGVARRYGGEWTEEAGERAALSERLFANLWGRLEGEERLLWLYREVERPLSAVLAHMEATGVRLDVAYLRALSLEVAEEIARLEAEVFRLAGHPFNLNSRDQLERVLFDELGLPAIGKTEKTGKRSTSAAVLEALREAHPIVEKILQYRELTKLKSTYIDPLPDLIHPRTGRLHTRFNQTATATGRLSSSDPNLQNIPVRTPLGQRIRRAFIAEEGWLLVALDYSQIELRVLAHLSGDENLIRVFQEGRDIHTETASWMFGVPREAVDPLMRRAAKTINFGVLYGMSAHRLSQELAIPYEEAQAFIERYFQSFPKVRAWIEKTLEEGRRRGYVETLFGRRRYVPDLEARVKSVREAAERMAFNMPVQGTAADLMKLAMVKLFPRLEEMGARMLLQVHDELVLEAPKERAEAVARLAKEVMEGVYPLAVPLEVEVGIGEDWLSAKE
T1 sequence (O14746 whole entry): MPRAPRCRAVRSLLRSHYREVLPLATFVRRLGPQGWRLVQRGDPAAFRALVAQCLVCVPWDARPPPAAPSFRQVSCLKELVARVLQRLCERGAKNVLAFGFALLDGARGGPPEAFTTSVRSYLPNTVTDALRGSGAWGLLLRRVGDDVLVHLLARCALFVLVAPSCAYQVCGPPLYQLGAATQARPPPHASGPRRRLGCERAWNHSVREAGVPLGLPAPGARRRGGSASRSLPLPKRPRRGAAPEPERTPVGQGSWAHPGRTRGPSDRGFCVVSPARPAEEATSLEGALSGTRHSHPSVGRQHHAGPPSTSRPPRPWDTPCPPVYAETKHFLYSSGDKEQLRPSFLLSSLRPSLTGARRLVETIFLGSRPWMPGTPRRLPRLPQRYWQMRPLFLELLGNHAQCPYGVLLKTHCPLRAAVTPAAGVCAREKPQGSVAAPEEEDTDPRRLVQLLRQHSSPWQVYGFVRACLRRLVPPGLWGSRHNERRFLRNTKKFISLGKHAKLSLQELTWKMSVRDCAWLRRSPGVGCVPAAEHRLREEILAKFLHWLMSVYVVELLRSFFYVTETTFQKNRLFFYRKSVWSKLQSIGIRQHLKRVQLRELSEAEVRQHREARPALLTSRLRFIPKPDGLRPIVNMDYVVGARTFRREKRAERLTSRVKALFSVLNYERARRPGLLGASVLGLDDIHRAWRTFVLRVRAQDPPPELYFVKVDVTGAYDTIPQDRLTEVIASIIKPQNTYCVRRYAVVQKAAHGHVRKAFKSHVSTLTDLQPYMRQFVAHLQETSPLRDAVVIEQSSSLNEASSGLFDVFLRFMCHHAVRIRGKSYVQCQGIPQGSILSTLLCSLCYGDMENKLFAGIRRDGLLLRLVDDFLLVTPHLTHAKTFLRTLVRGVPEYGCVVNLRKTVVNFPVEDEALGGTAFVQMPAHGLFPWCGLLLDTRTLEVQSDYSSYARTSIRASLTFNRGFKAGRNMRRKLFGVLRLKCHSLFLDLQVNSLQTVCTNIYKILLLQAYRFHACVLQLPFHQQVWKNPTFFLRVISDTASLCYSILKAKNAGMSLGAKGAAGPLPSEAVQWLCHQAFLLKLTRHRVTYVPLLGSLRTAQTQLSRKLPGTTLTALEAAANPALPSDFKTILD

IC50 (PC-3 [1]) | Activity [2] | Activity [3] | Activity [4] | TERT inhibition (active/not active) [8] | inhibition [12] | IC50 [13] | Compound | Activity (COLO 205) | Activity (MOLT-4) | viability at 100 µM [5] | viability at 10 µM [6] | viability at 1 µM [7] | Activity (PC-3 [9]) | Activity (A498) | IC50 (IMR-90) | Activity [10] | Activity (SNB-19) | Activity [11] | Activity (DU-145) | Activity [14]
> 30 µM | 0% | 35% | 83% | inactive | – | – | O=C1c2ccccc2C(=O)c2c1ccc1nc(CCN3CCN(c4ncccn4)CC3)[nH]c21 | – | – | 0% | 84% | 91% | – | – | 100 µM | Non-toxic | – | – | – | –
6.5 µM | 0% | 14% | 92% | Active | inactive | > 10 µM | CCN1CCN(Cc2nc3ccc4c(c3[nH]2)C(=O)c2ccccc2C4=O)CC1 | – | – | 0% | 35% | 86% | – | – | – | – | – | – | – | –
13.8 µM | 3% | 8% | 96% | Active | inactive | 5 µM | O=C1c2ccccc2C(=O)c2c1ccc1nc(CN3CCC(CCCC4CCNCC4)CC3)[nH]c21 | – | – | 0% | 0% | 97% | – | – | – | – | – | – | – | –
16 µM | 0% | 5% | 73% | inactive | – | – | O=C1c2ccccc2C(=O)c2c1ccc1nc(CCN3CCN(Cc4ccccc4)CC3)[nH]c21 | – | – | 6% | 54% | 96% | – | – | 100 µM | Non-toxic | – | – | – | –
> 30 µM | 37% | 93% | 103% | inactive | – | – | O=C1c2ccccc2C(=O)c2c1ccc1nc(CCN3CCN(c4ccccc4)CC3)[nH]c21 | – | – | 65% | 96% | 94% | – | – | – | – | – | – | – | –
15.3 µM | 3% | 30% | 105% | inactive | – | – | COc1cccc(N2CCN(Cc3nc4ccc5c(c4[nH]3)C(=O)c3ccccc3C5=O)CC2)c1 | – | – | 24% | 58% | 81% | – | – | – | – | – | – | – | –
> 30 µM | 26% | 97% | 102% | inactive | – | – | CC1CCN(Cc2nc3ccc4c(c3[nH]2)C(=O)c2ccccc2C4=O)CC1 | – | – | 32% | 110% | 114% | – | – | – | – | – | – | – | –

Compound | IC50 (PC-3 [1]) | Activity [2] | Activity [3] | Activity [4] | TERT inhibition (active/not active) [8] | inhibition [12] | IC50 [13] | Activity (COLO 205) | Activity (MOLT-4) | viability at 100 µM [5] | viability at 10 µM [6] | viability at 1 µM [7] | Activity (PC-3 [9]) | Activity (A498) | IC50 (IMR-90) | Activity [10] | Activity (SNB-19) | Activity [11] | Activity (DU-145) | Activity [14]
CCN(CC)Cc1nc2ccc3c(c2[nH]1)C(=O)c1ccccc1C3=O | 10.3 µM | 0% | 32% | 91% | inactive | – | – | 81% | -9.43% | 0% | 55% | 101% | 73.54% | 49.5% | – | – | – | – | – | –
O=C1c2ccccc2C(=O)c2c1ccc1nc(CN3CCN(c4ccccn4)CC3)[nH]c21 | > 30 µM | 1% | 57% | 91% | inactive | – | – | – | – | 20% | 69% | 91% | 81.46% | 68.23% | – | – | 81% | 63% | 89.1% | –
O=C1c2ccccc2C(=O)c2c1ccc1nc(CN3CCN(c4ccccc4)CC3)[nH]c21 | > 30 µM | 6% | 77% | 92% | inactive | – | – | – | – | 18% | 54% | 90% | 90.69% | 75.09% | – | – | – | – | 77.91% | –
CN1CCN(Cc2nc3ccc4c(c3[nH]2)C(=O)c2ccccc2C4=O)CC1 | 6.5 µM | 6% | 23% | 106% | Active | inactive | > 10 µM | – | -13.44% | 0% | 35% | 87% | 60.08% | 69.36% | – | – | – | – | – | 62.93%
CN(CCc1ccccn1)Cc1nc2ccc3c(c2[nH]1)C(=O)c1ccccc1C3=O | 14.2 µM | 0% | 51% | 96% | inactive | – | – | – | – | 0% | 99% | 104% | 83.7% | 69.6% | – | – | – | – | 99.83% | –
O=C1c2ccccc2C(=O)c2c1ccc1nc(CN3CCCCC3)[nH]c21 | 10.3 µM | 7% | 44% | 76% | inactive | – | – | – | – | 20% | 79% | 111% | 74.9% | 61.84% | 100 µM | Non-toxic | – | – | 81.94% | –
